Source: PubChem BioAssay
Rows were chosen to be rich in hits. Some 12% of all compounds tested hit in one or more screens of this group.
PKD1 inh: blocks activity of human protein kinase D1. Q15139. PKD1 kinase fluorescence polarization assay. inhibition, % (concentration not given with the values). 200,000 tested, 0.056% active
Lmaj promast: inhibitors of Leishmania major promastigote growth; Leishmania major promastigotes, resazurin fluorescence viability; inhibition, % at 10 µM; 200,000 tested, 9% active;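 note: promastigotes grown with compound for 44 hours at 28 °C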
Wee1 stabilizer: human Wee1 degradation inhibition, primary screen | P30291 | HeLa Luc-Wee1K328M stability, luciferase luminescence; 100% = proteasome inhibitor MG132 effect | reporter increase, % at 5 µM | 220,000 tested, 1.2% active | AID 1321;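 active = activation above the mean of all tested compounds plus 3 SD, set per screening run, cut at about 8.8% in these data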;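 note: cells exposed to compound for 20 h before luminescence read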
Target sequence (P30291 whole entry K328M): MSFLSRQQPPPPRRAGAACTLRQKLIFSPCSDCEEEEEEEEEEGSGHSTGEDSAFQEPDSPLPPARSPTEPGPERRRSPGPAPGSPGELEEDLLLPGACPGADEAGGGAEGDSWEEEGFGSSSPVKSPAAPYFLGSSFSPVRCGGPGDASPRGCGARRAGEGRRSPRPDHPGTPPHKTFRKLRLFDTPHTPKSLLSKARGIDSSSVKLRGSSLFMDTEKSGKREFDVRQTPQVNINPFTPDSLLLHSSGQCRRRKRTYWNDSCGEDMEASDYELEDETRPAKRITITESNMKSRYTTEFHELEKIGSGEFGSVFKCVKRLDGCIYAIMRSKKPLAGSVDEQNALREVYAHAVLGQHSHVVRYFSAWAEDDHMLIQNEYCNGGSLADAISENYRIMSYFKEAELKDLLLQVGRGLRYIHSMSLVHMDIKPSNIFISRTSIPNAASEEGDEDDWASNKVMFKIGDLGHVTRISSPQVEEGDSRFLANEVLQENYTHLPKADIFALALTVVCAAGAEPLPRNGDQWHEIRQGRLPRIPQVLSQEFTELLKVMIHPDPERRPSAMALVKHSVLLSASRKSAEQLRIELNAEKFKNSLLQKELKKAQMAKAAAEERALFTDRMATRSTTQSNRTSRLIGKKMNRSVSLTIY
CHOP inh: blocks CHOP induction under ER stress | CHO-K1 CHOP-promoter luciferase, tunicamycin-induced, 15-18 h | 220,000 tested, 3.8% active | inhibition, % at 10 µM | AID 2732;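 active = compounds that reduced the stress-induced luciferase reporter signal by more than about 70% of percent inhibition, limit read from the data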
Rad51 HR inh: blocks human Rad51 in homologous recombination. Q06609. inhibition, % at 10 µM. AID 1385. 200,000 tested, 0.085% active. hRad51 DNA strand exchange, fluorescence dequenching;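 active = inhibition above 40% at the single screening dose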
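Test system: preformed human Rad51 ssDNA filaments. Compound dosing: single dose, 10 µM final compound. Incubation: filaments 15 min 37 °C, then compound 30 min. Technique: FRET fluorescence dequenching, excitation 485 nm, emission 520 nm. Read-out basis: percent inhibition from fluorescence, normalised to plate control and blank means. Benchmarks: plate controls and plate blanks.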
Arbovirus inh: antivirals against arbovirus infection; inhibition, % at 10 µM; AID 1251; 200,000 tested, 0.37% active; arbovirus infection cell-based antiviral screen; in the data active = inhibition above about 30%
Numbers stand for hits; i = inactive; nt = no result given. Cut-off read from the data, not from the text of the source, unless noted: active = inhibition above about 50%; inactive = the rest.

SMILES | PKD1 inh | Lmaj promast | Wee1 stabilizer | CHOP inh | Rad51 HR inh | Arbovirus inh
COc1ccc(C(=O)C2CCCN(Cc3cnc(N4CCOCC4)s3)C2)c(OC)c1 (stereo unspecified) | i | 84 | i | i | i | i
O=S(=O)(c1cnc(Cl)c(Br)c1)N1CCN(c2ncccn2)CC1 | nt | nt | i | i | i | nt
COc1cc(/C=N/NC(=O)c2ccc(COc3cc(C)ccc3C(C)C)cc2)cc(OC)c1O | i | i | i | i | i | i
Cn1c(=O)c2c(SC3CCCC3)nc(C3CC3)nc2n(C)c1=O | i | i | i | 80 | i | i
C/C(=N\NC(=S)Nc1cc(S(=O)(=O)N2CCOCC2)ccc1Cl)c1ccc(N2CCOCC2)cc1 | nt | nt | i | i | nt | nt
Cc1ccc2nc(NC(=O)C3CCN(S(=O)(=O)c4cccc5nsnc45)CC3)sc2c1 | i | i | i | i | i | i
CCc1ccc(-c2nc(CN3CCCC(C(=O)NCCc4ccc(OC)c(OC)c4)C3)c(C)o2)cc1 (stereo unspecified) | i | 83.2 | i | i | i | i
O=C1/C(=C\c2cccs2)N=C(c2cccs2)N1Nc1ccccc1 | i | i | i | i | i | i
N#Cc1c(-c2ccccc2)cc(-c2ccccc2)nc1SCC(=O)NCC(=O)O | nt | nt | i | i | i | nt
CCn1c2ccccc2c2cc(CN3CCN(Cc4cc(OC)ccc4O)CC3)ccc21 | i | i | i | i | i | i
O=c1cc(/N=C/c2coc3c(ccc4ccccc43)c2=O)[nH]c(=S)[nH]1 | i | 51 | i | 79 | i | i
CCc1[nH]nc2c1C(c1ccc(Br)s1)C(C#N)=C(N)O2 (stereo unspecified) | i | 100 | i | i | i | i
S=C(NCCc1ccccc1)NC1CCC(NC(=S)NCCc2ccccc2)CC1 (stereo unspecified) | i | i | i | i | i | i
CC(C)Oc1ccc(-c2nn(-c3ccccc3)cc2/C=c2\sc3ncnn3c2=O)cc1 | i | i | 10 | i | nt | 34
Cc1ccccc1C(=O)NC(C(=O)Nc1nc2c(s1)CCCC2)C(C)C (stereo unspecified) | i | 50 | i | i | nt | i
CCN(CC)S(=O)(=O)c1ccc(C(=O)OCC(=O)Nc2sc3c(c2C#N)CCCCC3)cc1 | i | i | i | i | i | i
COCCNC(=O)CC(=O)N/N=C/c1ccc(C(=O)OC)cc1 | i | i | i | i | i | i
O=C(O)Cn1cccc1C(=O)c1ccccc1 | i | i | 9.2 | i | i | i
CC(C)Oc1cccc(C(=O)NC(=S)Nc2cccc(NC(=O)c3ccccc3Cl)c2)c1 | i | 86 | i | i | nt | i
COc1cc2c(cc1NC(=O)c1cccc([N+](=O)[O-])c1C)oc1ccccc12 | i | i | i | i | i | i
NNc1nc(-c2ccccc2)cs1 | i | 90 | i | i | i | i
CSC1=NSC2=NC(=O)/C(=C\c3coc4ccccc4c3=O)C(=N)N12 | i | i | i | i | i | i
CN(CC(=O)Nc1ccccc1C(F)(F)F)C(=O)COc1cccnc1[N+](=O)[O-] | i | i | i | i | i | i
NC(=O)c1ccc(C(F)(F)F)n(Cc2cccc(Cl)c2)c1=O | i | i | i | 72 | i | i
O=C(CN(Cc1ccccc1)S(=O)(=O)c1ccc(S(=O)(=O)N2CCOCC2)cc1)Nc1ccccc1 | i | i | i | i | i | i
SMILES | PKD1 inh | Lmaj promast | Wee1 stabilizer | CHOP inh | Rad51 HR inh | Arbovirus inh
NC(=O)[C@H]1CC2(CC(c3cccc(NC(=O)[C@H]4CCC(=O)N4)c3)=NO2)CN1C(=O)c1cc([N+](=O)[O-])cc([N+](=O)[O-])c1 (stereo partly specified) | nt | nt | nt | i | i | nt
S=C(NCCc1ccccc1)N1CCN(Cc2ccccc2)CC1 | i | 58 | i | i | i | i
Cc1nc2ccc(NC(=O)NCCCO)cc2s1 | i | i | i | i | i | i
NS(=O)(=O)c1ccc(NC(=O)/C=C/c2ccccc2[N+](=O)[O-])cc1 | i | 69 | i | i | i | i
Cc1ccc(S(=O)(=O)N(C)c2c(C)ccc(S(=O)(=O)NC(C)(C)C)c2C)cc1 | i | 99 | i | i | i | i
CCN(CC)C(=O)c1sc(NC(=O)Cc2ccc(OC)cc2)c(C#N)c1C | i | 85 | i | i | i | i
O=S(=O)(NC1CCN(Cc2ccccc2)CC1)c1ccc2ccccc2c1 | i | 89 | i | i | i | i
Cc1[nH]n(-c2ccccc2)c(=O)c1C(C[N+](=O)[O-])c1ccc(F)cc1 (stereo unspecified) | i | 60 | i | i | i | i
CCCCc1ccc(NC(=S)NCc2cccs2)cc1 | i | i | i | 85.2 | i | i
O=C(Nc1ccccc1)n1cc(-c2ccccn2)c(N2CCOCC2)n1 | i | i | i | i | i | i
Cc1cccc(OCCCCc2c(C)n[nH]c2C)c1C | i | i | i | 95 | i | i
CCN(c1ccc(NS(=O)(=O)c2cc(Cl)ccc2Cl)cc1)C(C)C | i | i | i | 93 | nt | i
Cc1nc(CSc2ccc(Cl)cc2)cc(NCc2ccccc2)n1 | i | i | i | 91.2 | i | i
O=C(CCc1ccccc1)Nc1cc(C(=O)O)cc(C(=O)O)c1 | i | i | i | i | i | i
COC(=O)c1sc(NC(=O)CSc2nnnn2-c2cccc(OC)c2)nc1C | i | i | i | i | i | i
Cc1sc2ncnc(OCC(=O)N3CCN(C(=O)c4ccco4)CC3)c2c1C | i | i | i | i | i | i
CCN(Cc1ccccc1)c1ccc(/C=N/N=C(N)N)cc1 | i | 100 | i | 77 | i | i
COCCOC(=O)C1=C(C)NC2=C(C(=O)CC(C)(C)C2)C1c1cccnc1 (stereo unspecified) | i | 64 | i | i | i | i
CC(C)CN(CC(C)C)CC(O)COc1ccccc1Br (stereo unspecified) | i | i | i | 84.7 | i | i
COc1ccccc1C(=O)NCC(=O)N/N=C/c1cn[nH]c1-c1ccccc1 | i | i | i | i | i | i
COc1cccc(-c2cc(C(F)(F)F)nc(NCc3ccco3)n2)c1 | i | i | i | 71 | i | i
O=C(CSc1nnc(-c2cccnc2)o1)Nc1ccc(Cl)cc1 | i | i | i | i | i | i
CC(C)Sc1ncnc2c1oc1ccccc12 | i | i | i | 75 | i | i
Cc1ccccc1CN(c1ccc(C(=O)Nc2ccccc2C(=O)N2CCCC2)cc1)S(C)(=O)=O | i | i | i | i | i | i
CN(CCOCCOc1ccc(Cl)cc1Br)Cc1ccccc1 | i | 87 | i | i | i | i
OC1(CNCc2cn[nH]c2-c2cc3ccccc3o2)CCCCC1 | i | i | i | i | i | i
CC1(C)CC(N2CCCC2)=CC(=[N+]2CCCCC2)C1 | i | 100 | i | i | i | i
Cc1ccc(S(=O)(=O)N2CCN(C(=O)CC3CCCC3)CC2)cc1 | i | i | i | i | i | i
